Drawing on the RNAGym collection of RNA variant scans (doi:10.1126/science.aae0568), this text covers yeast fitness for 167 variants.

B1: tRNA (parent)
chain: GUUCCGUUGGCGUAAUGGUAACGCGUCUCCCUCCUAAGGAGAAGACUGCGGGUUCGAGUCCCGUACGGAACG

Variants at the floor of the assay were thinned out.

In this data set the parent is B1. In words: yeast fitness relative to wild type (ratio to wild type); higher = fitter; tRNA-Arg(CCU), competitive growth, 37 C, YPD. The gist of the method:
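Variants of the tRNA-Arg(CCU) gene, chemically synthesised with a 3% per-site mutation rate at 69 sites, were placed at the native genomic locus in Saccharomyces cerevisiae. The pooled strains were competed in YPD at 37°C for 24 hours in six parallel replicates. Gene amplicons from the start population and from each end population were read by 100-nucleotide paired-end sequencing. Darwinian fitness relative to wild type came from changes in genotype frequencies; genotypes needed ≥ 100 starting reads, and estimates < 0.5 were set to 0.5.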
Turning to C4U C34A C46U U47A, the yeast fitness is at most 0.5. For C34G A45C, the yeast fitness turned out to be 0.569. Under U8A C34G stands at most 0.5; under A37C U59C, 0.699; under G10A A37C A57C, at most 0.5. For C5G C33G A40U A65C the value was at most 0.5. With C49G G56C G67C, the yeast fitness is at most 0.5. Consider G39A C46A A65U, for which the yeast fitness is 0.581. Under C24A G56C C61G stands at most 0.5. With G17A C31U A42C, the yeast fitness is 0.582. For G17C A21G A40C G44C C61A the value was 0.622.

Regarding G10A U16A A65U, the yeast fitness was determined as 0.575.

With C31G A45C C49A, the yeast fitness is 0.807.

For the variant C4A G68U A69G, the yeast fitness is 0.705. In the case of U8C A40C C62G, the yeast fitness was at most 0.5. For A20G G67A A69U the value was 0.516.

Consider U19A A70U, for which the yeast fitness stood at 1.03.

As for G12C C24G, the yeast fitness came out at 0.622.

In the case of A14C G25C G52A C66U, the yeast fitness was at most 0.5. U26A C34G A43U C49A: the yeast fitness is at most 0.5. Turning to A42G C49U G51A, the yeast fitness was found to be 0.535. For the variant G12A G52C, the yeast fitness was found to be 0.668.

As for C5G C29U A43C, the yeast fitness worked out at 0.537. Take U26C U28C C29G C34A: the yeast fitness is at most 0.5. As to C11A C29A, the yeast fitness is at most 0.5. Turning to C5U U8A G18C G23A, the yeast fitness is at most 0.5. For A14U A21U C22U the value was 0.527. Take A14C C34A: the yeast fitness amounted to 0.565.

Regarding G10A C31U G44C A69U, the yeast fitness was at most 0.5. Under G9C C33A A70C stands 0.826; under U8C U13A C24U C29G C33A U47A C55U A65C A69G, at most 0.5. On to U2A U32A A65U A69C, for which the yeast fitness was at most 0.5.

A15C G58A C61G C62G: the yeast fitness is at most 0.5. Consider C4G C5U G44C, for which the yeast fitness was at most 0.5.

For the variant U13C U59C C66U G67U, the yeast fitness worked out at 0.576. For C11G G17C U35C C49U C66U the value was at most 0.5; for G6A U54G A65U, at most 0.5.

On to C34G C49U A65C, for which the yeast fitness amounted to 0.532. Under G23A C29A G48A C55A stands at most 0.5; under C30U A42C G48C U64C, at most 0.5; under C30A U47C G67U, at most 0.5. As to A36G A45C A57C U64A G68A, the yeast fitness is at most 0.5.

Turning to C4A C5A C29U G51C, the yeast fitness was at most 0.5.

For C4A A14U C27U U28A, the yeast fitness amounted to 0.859.

Turning to U8C A20G C33A G44A C61U, the yeast fitness was at most 0.5. In the case of U28A C55G, the yeast fitness amounted to 0.537. On to U7A G23C A45G C60G, for which the yeast fitness was at most 0.5. For U8A G12A C22A C31G G58A C61A, the yeast fitness is at most 0.5. Under A42C A45C G52C stands at most 0.5; under C27G C31U C34G A37G G44A, at most 0.5.

On to C5A A20C A21G A65G C66U, for which the yeast fitness is at most 0.5. In the case of G9A C22G, the yeast fitness is 0.869. For C34G C62A G63A, the yeast fitness is at most 0.5. With G10A C29A C34G A43C C60G C66U, the yeast fitness was at most 0.5.

Regarding C34G C62G C66G A69C, the yeast fitness was at most 0.5. Take A14G C46U G50C C55U A57U C62G A70U: the yeast fitness was 0.54.

For the variant G12A C22G C27A, the yeast fitness was found to be 0.663. For C5U C11A A21G G23C U64A the value was at most 0.5; for U8C U16C A21C C49A G58A C66U G68A, at most 0.5. As for C4U G44A G58A, the yeast fitness was determined as 0.974. For A40U C66G the value was 0.71; for A21G A45C A69U, 0.762; for U47A C62A, 0.683. With G39C A70G, the yeast fitness turned out to be 0.915.

Turning to A21U U59A, the yeast fitness came to 0.587.

Take U26C U35C U64G A65G C66G: the yeast fitness was at most 0.5. On to C11U G18C C29A G67C, for which the yeast fitness was at most 0.5. With C34G G58A G63C, the yeast fitness is at most 0.5.

For C30U G51A C66U A70C, the yeast fitness was at most 0.5. Turning to C55A A65U, the yeast fitness was 0.572. Regarding A43C G52A C55U C60A, the yeast fitness was at most 0.5. On to A40G C60U, for which the yeast fitness was 0.674. G39C A43C A45G: the yeast fitness is at most 0.5.

In the case of A15G C29A A42C A70U, the yeast fitness was at most 0.5. For A20U G25A A69U, the yeast fitness stood at 0.838. Consider A14C C24U C31U A40U G44A, for which the yeast fitness was at most 0.5. U13C A15G: the yeast fitness stood at 0.903.

C5A C24U U35C C66U: the yeast fitness was determined as 0.549. On to C11U A21G C62U, for which the yeast fitness worked out at 0.648. In the case of C34U A70C, the yeast fitness came to 0.73. Consider A15U C31U G52A A57U G58C, for which the yeast fitness is at most 0.5.

For the variant C33G U35A, the yeast fitness is at most 0.5. For the variant C30U G51A C55A, the yeast fitness was 0.686. For the variant G10C U26C A45G U53C A65C, the yeast fitness was at most 0.5.

Take A21G G63U: the yeast fitness was 0.752. As to U2C A20C G68A, the yeast fitness stood at 0.614. With C27G C60U, the yeast fitness is at most 0.5. In the case of U8G G10C A20G C55U, the yeast fitness was at most 0.5. For U28A C49G A57G the value was at most 0.5; for U19A C66G, 0.686; for C22U U28A A37U G51C C66U, 0.606. Under C46U A69C stands 0.976.

With G6A U13G C27U C30A G44C C46U, the yeast fitness was at most 0.5. On to G6C A65G C66U, for which the yeast fitness is 0.84. As to C24U C49A U64C, the yeast fitness was 1.04. As to C4U G12A C27G C34A C49A G68U, the yeast fitness was at most 0.5.

Consider U8C G48C G52A C66A, for which the yeast fitness is at most 0.5. U13C C61U: the yeast fitness was 0.928. For U2C U19A C24U G38A U54C C66A, the yeast fitness was at most 0.5. Under A20U A42G A65G stands 0.689; under C4G C11G G41C U59G A70G, at most 0.5; under C4A G39A C55U U59G G68C, at most 0.5. For C31G C49U U54G the value was at most 0.5; for A42C U47C A69U, 0.821. Under G12A A15C G58C stands at most 0.5.

C27G G38A G48C: the yeast fitness came to 0.538. For A14C U19G C31G C33U A42G G48A G52A, the yeast fitness is at most 0.5. Under A14C C24A G52A U53A A57C stands 0.5.

Regarding C5G G10C U13G A37C G56A A65U, the yeast fitness was 0.64. For C22G C33A A36C A43U C55G the value was at most 0.5; for G6C C55G, 0.695. For U3A U19A C33A C49U G52A the value was at most 0.5; for C30U A65U C66G, at most 0.5; for C5U G10A A70U, 0.609. For C46U C55A the value was 0.587. For the variant U16C C30U C46A, the yeast fitness was 0.768.

Regarding U8C C24G C55A, the yeast fitness was at most 0.5.

U7G G10C: the yeast fitness was found to be 0.709. For U7A A20G C29U A57C the value was at most 0.5; for A42U C62U, 0.991. Regarding A20U G50A G68C, the yeast fitness was at most 0.5. For the variant G10A G44A U54C G67C, the yeast fitness was at most 0.5. Regarding U3C U54C G67C, the yeast fitness is at most 0.5. For G9A A42C G58A the value was 0.917; for U3G U8A G18C, 0.63. Under C4U U13C stands 0.884; under C11G A21G A40G A69U, at most 0.5. Take C11U U35C A36U C46U G51A: the yeast fitness is at most 0.5. For C5A C49G the value was 0.704; for C5A C55A A69C, at most 0.5.

G9A U16C A20G A42G: the yeast fitness was at most 0.5.

Consider G6C U16C A42U G52U, for which the yeast fitness was 0.634. For G41C A69U A70G the value was 0.537; for U13A C24U U59C G67A, at most 0.5. For the variant U7G C11U G12C C33U G63C G68U, the yeast fitness was at most 0.5. For U8A C61A A65U the value was 0.554. For G10C A15U C29G C46U G51C C61G the value was at most 0.5. For A20U C33U A43G U64C the value was at most 0.5; for U16C A40U A65U, 0.588; for A14G C24G G52A, at most 0.5.

Turning to C5U U19C A37G G63C, the yeast fitness was at most 0.5. Consider U19A C29G U54C G58A, for which the yeast fitness is at most 0.5. In the case of U7C G9A C24G A45U C49A U53A, the yeast fitness is 0.681. As to U8G U13A A43G U53A G68A, the yeast fitness is at most 0.5.

On to U26C C30U U47A, for which the yeast fitness came out at 0.749. Regarding C4A G12C U13G C30U A65U, the yeast fitness is at most 0.5.

For A65C G67C, the yeast fitness was determined as 0.782. Regarding C11U A20U A36G C55G, the yeast fitness was at most 0.5. For C5A A14G A37G C49G C55U G56C G68A the value was at most 0.5; for U7A G44C C61A C62U C66U, at most 0.5; for U2C U3A A40C, at most 0.5.

As for C34G G38A, the yeast fitness amounted to 0.624. Regarding U3A C24A C30U C62U, the yeast fitness is at most 0.5. Regarding C5U A21U, the yeast fitness was determined as 0.766. For C31G G41A A43C G51C the value was 0.562. As for U28A C29G G51A G56A C66G, the yeast fitness is at most 0.5. On to C4U U19C C31A, for which the yeast fitness is at most 0.5.

Regarding C4A G17C G23C, the yeast fitness is at most 0.5. For the variant A14C C31U A36U, the yeast fitness came out at 0.631. Consider C4G A65G, for which the yeast fitness was 1.02. On to U19C G48A G58C C61A, for which the yeast fitness is at most 0.5.

As to U3G U16A, the yeast fitness was 0.938. For C5G C22G C55A A65U the value was 0.63; for G38C G48A, 0.744. With G12C C24U C55U G68C, the yeast fitness was found to be 0.55. In the case of G10A C22U G56C, the yeast fitness came to 0.566. For A42C C55G, the yeast fitness worked out at 0.612.
